The term IC50 denotes the point on the concentration scale where inhibition reaches its midpoint. In general, Papp refers to the rate of passage across a membrane or cell layer, normalised by area and donor concentration. Broadly, the half-life is the time in which the quantity being followed falls by half. By Cmax is commonly meant the peak of the concentration-time curve. By Tmax is commonly meant the time from dosing to the highest level. A word on the fraction unbound: it is free concentration divided by total concentration.

The text below walks through data of ChEMBL document CHEMBL3864175, “Sulfonamides as Selective NaV1.7 Inhibitors: Optimizing Potency and Pharmacokinetics to Enable in Vivo Target Engagement” (ACS Med Chem Lett, 2016).

Data set [1] has as its target T1, Sodium channel protein type 5 subunit alpha (Homo sapiens, UniProt Q14524). The experiment in a line: Inhibition of human Nav1.5 expressed in HEK293 cells assessed as inhibition of sodium current at holding potential of -125 mV measured for 3 to 5 mins by whole cell voltage clamp method. Format: cell-based.
Data set [2] is described as follows: Apparent permeability in MDCK cells. In kind it is ADME, cell-based, Canis lupus familiaris. The note with it: dog. In short, it runs like this:
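Apparent permeability measured in parental MDCK cells.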

The nature of data set [3]: Inhibition of 20% inactivated dog Nav1.7 expressed in HEK293T cells assessed as inhibition of sodium current measured for 3 to 5 mins by whole cell voltage clamp method. In kind it is cell-based. As to conditions: HEK-293T. The procedure, abridged:
(§1)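 Electrophysiological block was measured with cells depolarized to a voltage that gave 20% channel inactivation, as opposed to a fully non-inactivated (closed) holding condition.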

Data set [4] in a line: Inhibition of 20% inactivated cynomolgus monkey Nav1.7 expressed in HEK293T cells assessed as inhibition of sodium current measured for 3 to 5 mins by whole cell voltage clamp method. Format: cell-based. The note with it: Macaca fascicularis, HEK-293T. In short, it runs like this: as §1
Data set [5] concerns the target Sodium channel protein type 2 subunit alpha (Homo sapiens, UniProt Q99250). The experiment in a line: Inhibition of 20% inactivated human Nav1.2 expressed in CHO cells assessed as inhibition of peak inward current by whole cell patch clamp method. In kind it is cell-based.
Data set [6] deals with T1, Sodium channel protein type 5 subunit alpha. The experiment in a line: Inhibition of 20% inactivated human Nav1.5 expressed in HEK293 cells assessed as inhibition of peak inward current by whole cell patch clamp method. In kind it is cell-based. (In patch-clamp work, channel activity is measured electrically.)
A short description of data set [7]: Unbound clearance in dog at 0.5 mg/kg, iv by LC-MS/MS analysis. In kind it is ADME, organism-based, Canis lupus familiaris. As to conditions: in vivo. The procedure, abridged: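 Dogs dosed intravenously at 0.5 mg/kg in 30% HPBCD/70% water, brought to pH 10 with KOH.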
Data set [8] can be described thus: Volume of distribution at steady state in rat at 0.5 mg/kg, iv by LC-MS/MS analysis. Format: ADME, organism-based. The note with it: in vivo, read-out: Vdss. In short, it runs like this:
(§2)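 Male rats, n = 2 per group, dosed intravenously at 0.5 mg/kg as a solution in 100% DMSO. Unbound clearance is derived from total clearance.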

Data set [9] is described as follows: Half life in rat at 0.5 mg/kg, iv by LC-MS/MS analysis. In kind it is ADME, organism-based. As to conditions: in vivo. In short, it runs like this:
as §2

A short description of data set [10]: Cmax in dog at 1.7 mg/kg, po by LC-MS/MS analysis. In kind it is ADME, organism-based, Canis lupus familiaris. More on the design: dose 1.7 mg/kg, route oral. The note with it: in vivo. In short, it runs like this: (§3)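 Dogs given a 1.7 mg/kg oral dose as a solution in 30% HPBCD/70% water/KOH at pH = 10; plasma parameters derived from this oral dosing, with the iv dose at 0.5 mg/kg in the same vehicle.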

The nature of data set [11]: Tmax in rat at 10 mg/kg, po by LC-MS/MS analysis. In kind it is ADME, organism-based. As to conditions: in vivo. In short, it runs like this: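 Rats dosed orally at 10 mg/kg as a solution in 30% HPBCD/70% water, brought to pH 10 with KOH.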
A short description of data set [12]: Tmax in dog at 1.7 mg/kg, po by LC-MS/MS analysis. Format: ADME, organism-based, Canis lupus familiaris. As to conditions: in vivo. In short, it runs like this: as §3
Data set [13] is described as follows: Fraction unbound in dog plasma at 5 uM by LC-MS/MS analysis. Format: ADME, cell-free, Canis lupus familiaris.
A short description of data set [14]: Drug excretion in bile duct cannulated Sprague-Dawley rat bile assessed as parent compound at 1 mg/kg, iv administered through catheter measured up to 24 hrs by LC-MS/MS analysis. Format: ADME, organism-based. The note with it: read-out: Drug excretion.
The subject of another data set is Mus musculus. The experiment in a line: Antipruritic activity in histamine-induced scratching C57BL/6 mouse model assessed as reduction in scratching bouts administered orally 120 mins prior to histamine challenge measured after 30 mins relative to vehicle-treated control. Format: functional. The procedure, abridged:
(§4)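 Male C57BL/6 mice dosed orally 120 min before intradermal histamine. Scratching bouts counted over 30 min and compared with vehicle by one-way ANOVA with Dunnett's test. Total and unbound plasma levels taken 30 min after histamine.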

Data set [15] can be described thus: Drug uptake in plasma of po dosed histamine induced C57BL/6 mouse model of scratching pretreated for 120 mins followed by histamine-challenge measured after 30 mins. As to conditions: in vivo, 0.5 h. In kind it is ADME, organism-based. The procedure, abridged:
as §4

A short description of data set [16]: Total plasma concentration in histamine induced C57BL/6 mouse model of scratching at 20 mg/kg, po pretreated for 120 mins followed by histamine-challenge measured after 30 mins. Format: ADME, organism-based. The procedure, abridged:
as §4

A short description of data set [17]: Total plasma concentration in histamine induced C57BL/6 mouse model of scratching at 60 mg/kg, po pretreated for 120 mins followed by histamine-challenge measured after 30 mins. In kind it is ADME, organism-based. In short, it runs like this:
as §4

Data set [18] can be described thus: Unbound plasma concentration in histamine induced C57BL/6 mouse model of scratching at 20 mg/kg, po pretreated for 120 mins followed by histamine-challenge measured after 30 mins. Format: ADME, organism-based. The note with it: in vivo, 0.5 h. In short, it runs like this:
as §4

T1 sequence (Q14524 whole entry): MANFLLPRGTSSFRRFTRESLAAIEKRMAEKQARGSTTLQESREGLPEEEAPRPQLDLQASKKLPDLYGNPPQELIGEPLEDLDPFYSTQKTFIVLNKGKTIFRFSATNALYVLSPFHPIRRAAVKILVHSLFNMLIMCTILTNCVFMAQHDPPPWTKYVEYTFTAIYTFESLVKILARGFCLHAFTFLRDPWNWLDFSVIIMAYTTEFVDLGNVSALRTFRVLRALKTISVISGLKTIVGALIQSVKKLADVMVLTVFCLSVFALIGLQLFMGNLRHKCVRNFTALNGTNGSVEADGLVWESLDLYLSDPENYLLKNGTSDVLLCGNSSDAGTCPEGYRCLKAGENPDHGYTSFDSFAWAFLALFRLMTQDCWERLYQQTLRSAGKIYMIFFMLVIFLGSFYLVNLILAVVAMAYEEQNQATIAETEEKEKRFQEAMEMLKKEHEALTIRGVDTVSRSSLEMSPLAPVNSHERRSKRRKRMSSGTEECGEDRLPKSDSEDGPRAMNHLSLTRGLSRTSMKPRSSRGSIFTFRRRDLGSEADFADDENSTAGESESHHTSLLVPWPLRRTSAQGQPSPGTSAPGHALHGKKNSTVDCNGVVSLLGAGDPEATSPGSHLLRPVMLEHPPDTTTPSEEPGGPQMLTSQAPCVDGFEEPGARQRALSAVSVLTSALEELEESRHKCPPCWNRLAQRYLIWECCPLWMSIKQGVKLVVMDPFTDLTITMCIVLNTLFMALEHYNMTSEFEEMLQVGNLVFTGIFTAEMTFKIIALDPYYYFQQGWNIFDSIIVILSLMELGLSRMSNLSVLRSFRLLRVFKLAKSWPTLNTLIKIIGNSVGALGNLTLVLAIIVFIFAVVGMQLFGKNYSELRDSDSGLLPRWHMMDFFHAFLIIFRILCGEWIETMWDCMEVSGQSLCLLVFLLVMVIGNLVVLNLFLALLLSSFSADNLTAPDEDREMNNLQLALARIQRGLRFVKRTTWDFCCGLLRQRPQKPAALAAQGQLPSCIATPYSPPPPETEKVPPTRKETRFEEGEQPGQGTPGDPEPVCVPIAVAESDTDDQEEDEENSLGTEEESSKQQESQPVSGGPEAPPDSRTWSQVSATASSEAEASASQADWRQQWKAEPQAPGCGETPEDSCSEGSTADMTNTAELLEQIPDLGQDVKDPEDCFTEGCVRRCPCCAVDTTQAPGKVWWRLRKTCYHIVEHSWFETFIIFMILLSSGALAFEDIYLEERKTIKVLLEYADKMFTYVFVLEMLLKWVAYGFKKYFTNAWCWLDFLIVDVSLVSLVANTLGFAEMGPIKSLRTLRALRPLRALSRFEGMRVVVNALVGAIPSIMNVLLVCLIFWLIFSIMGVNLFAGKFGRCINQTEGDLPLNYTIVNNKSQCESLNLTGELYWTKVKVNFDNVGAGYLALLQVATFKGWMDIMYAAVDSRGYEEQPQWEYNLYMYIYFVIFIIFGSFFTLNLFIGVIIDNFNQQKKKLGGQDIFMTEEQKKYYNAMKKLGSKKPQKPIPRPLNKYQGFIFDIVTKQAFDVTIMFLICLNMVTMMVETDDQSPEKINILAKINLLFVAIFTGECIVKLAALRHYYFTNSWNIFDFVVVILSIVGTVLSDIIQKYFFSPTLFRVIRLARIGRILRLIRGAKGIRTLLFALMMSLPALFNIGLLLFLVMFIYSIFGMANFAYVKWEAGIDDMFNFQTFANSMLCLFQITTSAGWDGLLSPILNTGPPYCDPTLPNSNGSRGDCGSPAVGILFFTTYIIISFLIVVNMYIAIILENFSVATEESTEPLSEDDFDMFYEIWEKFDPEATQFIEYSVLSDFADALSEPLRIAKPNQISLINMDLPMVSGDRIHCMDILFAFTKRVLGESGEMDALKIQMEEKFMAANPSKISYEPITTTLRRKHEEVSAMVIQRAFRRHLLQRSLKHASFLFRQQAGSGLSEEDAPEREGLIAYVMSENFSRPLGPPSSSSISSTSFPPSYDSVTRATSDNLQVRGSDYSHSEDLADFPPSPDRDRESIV
Sodium channel protein type 2 subunit alpha, sequence (Q99250 whole entry): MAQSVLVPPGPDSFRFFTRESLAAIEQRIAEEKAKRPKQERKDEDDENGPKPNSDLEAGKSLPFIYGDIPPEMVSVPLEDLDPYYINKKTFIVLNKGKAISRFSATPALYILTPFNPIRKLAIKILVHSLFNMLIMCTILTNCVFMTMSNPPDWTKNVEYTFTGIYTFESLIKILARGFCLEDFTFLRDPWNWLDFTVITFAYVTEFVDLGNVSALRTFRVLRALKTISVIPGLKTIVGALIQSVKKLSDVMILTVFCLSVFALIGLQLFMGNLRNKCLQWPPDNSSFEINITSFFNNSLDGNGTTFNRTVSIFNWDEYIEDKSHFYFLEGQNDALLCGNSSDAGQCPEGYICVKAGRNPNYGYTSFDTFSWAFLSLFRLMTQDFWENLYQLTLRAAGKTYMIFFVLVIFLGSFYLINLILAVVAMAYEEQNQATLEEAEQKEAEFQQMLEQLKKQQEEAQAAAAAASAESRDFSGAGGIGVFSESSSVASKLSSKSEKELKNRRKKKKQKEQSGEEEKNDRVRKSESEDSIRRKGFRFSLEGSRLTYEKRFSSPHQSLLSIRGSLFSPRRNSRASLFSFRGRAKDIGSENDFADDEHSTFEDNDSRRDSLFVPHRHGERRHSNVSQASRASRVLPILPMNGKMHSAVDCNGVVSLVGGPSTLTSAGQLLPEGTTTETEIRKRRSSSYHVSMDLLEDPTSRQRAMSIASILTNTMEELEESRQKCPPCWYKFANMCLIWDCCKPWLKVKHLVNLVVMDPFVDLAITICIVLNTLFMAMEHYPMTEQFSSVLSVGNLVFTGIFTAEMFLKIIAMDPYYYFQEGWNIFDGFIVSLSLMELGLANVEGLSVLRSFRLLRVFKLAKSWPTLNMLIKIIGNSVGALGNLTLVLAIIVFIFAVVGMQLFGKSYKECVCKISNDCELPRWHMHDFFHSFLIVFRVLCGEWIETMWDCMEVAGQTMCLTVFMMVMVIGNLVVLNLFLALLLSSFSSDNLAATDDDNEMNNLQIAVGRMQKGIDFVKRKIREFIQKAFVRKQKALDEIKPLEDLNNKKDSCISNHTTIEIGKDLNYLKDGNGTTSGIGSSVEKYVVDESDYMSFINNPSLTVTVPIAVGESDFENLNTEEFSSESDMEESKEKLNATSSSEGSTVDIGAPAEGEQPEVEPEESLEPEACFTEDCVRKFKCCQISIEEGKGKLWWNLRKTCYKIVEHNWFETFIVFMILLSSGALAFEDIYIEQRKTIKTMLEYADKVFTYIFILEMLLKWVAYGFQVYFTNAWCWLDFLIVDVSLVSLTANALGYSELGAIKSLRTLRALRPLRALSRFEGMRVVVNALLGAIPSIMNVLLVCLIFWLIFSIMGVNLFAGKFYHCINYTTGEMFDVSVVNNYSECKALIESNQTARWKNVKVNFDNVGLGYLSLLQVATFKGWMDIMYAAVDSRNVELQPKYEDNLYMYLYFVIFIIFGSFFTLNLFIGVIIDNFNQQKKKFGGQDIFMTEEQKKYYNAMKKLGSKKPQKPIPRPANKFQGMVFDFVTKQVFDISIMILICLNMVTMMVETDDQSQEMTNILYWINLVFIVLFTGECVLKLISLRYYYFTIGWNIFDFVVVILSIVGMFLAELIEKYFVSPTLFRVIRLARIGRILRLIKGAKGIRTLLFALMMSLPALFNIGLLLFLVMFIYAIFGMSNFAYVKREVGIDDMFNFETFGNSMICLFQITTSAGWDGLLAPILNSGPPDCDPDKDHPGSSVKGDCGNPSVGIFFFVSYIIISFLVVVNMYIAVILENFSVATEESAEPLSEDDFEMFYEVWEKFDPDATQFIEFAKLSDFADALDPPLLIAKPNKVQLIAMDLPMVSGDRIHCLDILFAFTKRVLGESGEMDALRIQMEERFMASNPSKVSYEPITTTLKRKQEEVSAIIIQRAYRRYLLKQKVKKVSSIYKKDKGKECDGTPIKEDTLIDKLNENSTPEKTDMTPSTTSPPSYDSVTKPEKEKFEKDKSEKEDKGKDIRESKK

With `COc1cc(C(F)(F)F)ccc1-c1ncnc2cc(S(=O)(=O)Nc3nccs3)ccc12`, the IC50 was above 30000 nM in [1]; 180 nM in data set [3]; 160 nM in [4]; 2100 nM in data set [5]; 16000 nM in [6]. In data set [2], the Papp came to 31 ×10⁻⁶ cm/s. Also, the CL free in data set [7] amounted to 17 mL/min/kg. In addition, in data set [8], the Vd was determined as 1.5 L. This molecule also gave a half-life in data set [9] of 1.9 h. In addition, the concentration in [10] peaked (Cmax) at 8 µM. For the same molecule, the Tmax in data set [11] is 1.7 h; in data set [12], 2.3 h. In [13], this molecule registered a fraction unbound at 5 µM of 0.014. In addition, the dose excreted at 24 h in data set [14] came out at 4.7%. The Activity result in the data set on Mus musculus was “Dose-dependent effect”. The Drug uptake result in data set [15] was “Dose-dependent effect”. The concentration at 0.5 h in data set [16] came to 22 µM; in data set [17], 150 µM. Moreover, in [18], the “Cp(f)” value is 0.76 µM.
